Measurements: ChEMBL document CHEMBL4145478, “Synthesis and biological evaluation of bifendate derivatives bearing 6,7-dihydro-dibenzo[c,e]azepine scaffold as potential P-glycoprotein and tumor metastasis inhibitors” (Eur J Med Chem, 2018)
Counter-ions that a name gives are not always drawn. Activity calls are given as the source filed them. No cut-off for these calls is given here.

Tests used:
K562/A02 [1] = assay: Cytotoxicity against human K562/A02 cells assessed as reduction in cell viability after 72 hrs by MTS assay; format: cell-based; conditions: K562/A02, 72 h
How it was run: (§1)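 Cells (1×10^4/well) in RPMI-1640 grown 24 h, then exposed to a range of concentrations for 72 h at 37 °C, 5% CO₂. MTS added for a further 3 h at 37 °C; absorbance read at 490 nm. IC50 from dose-response curves; means of triplicate experiments.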

K562 [2] = assay: Cytotoxicity against human K562 cells assessed as reduction in cell viability after 72 hrs by MTS assay; format: cell-based; conditions: K562, 72 h; how it was run: as §1
K562 [3] = assay: Effect on intracellular Rh123 accumulation in human K562 cells at 0.3 to 10 uM after 1 hr by flow cytometric analysis; format: functional, cell-based
How it was run: (§2)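 1×10^6 K562 or K562/A02 cells preincubated 1 h at 37 °C with compound (10 μM single dose; dose-response at 10, 3.3 and 0.3 μM), verapamil or 0.1% DMSO vehicle, then 0.5 μM Rh123 for 30 min. Stopped and washed three times with ice-cold PBS; flow cytometry. Fold change = fluorescence over vehicle; mean ± S.D., three independent experiments.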

K562/A02 [4] = assay: Inhibition of P-gp mediated efflux in human K562/A02 cells assessed as increase in intracellular Rh123 accumulation after 1 hr by flow cytometric analysis; format: cell-based; how it was run: as §2
MDA-MB-231 [5] = assay: Antimigratory activity against human MDA-MB-231 cells assessed as reduction in cell invasion at 5 to 45 uM after 24 hrs by crystal violet staining-based matrigel assay; format: functional
How it was run: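 MDA-MB-231 cells pretreated 24 h with 5, 15 or 45 μM, seeded in serum-free medium into transwell chambers precoated with matrigel (40 μg/100 μL/chamber, 37°C, 1 h); lower compartment medium with 10% FBS. Incubation 24 h, then invaded cells stained with crystal violet and counted in three random fields; expressed as % of control.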

MDA-MB-231 [6] = assay: Antiproliferative activity against human MDA-MB-231 cells after 72 hrs by MTT assay; format: cell-based; conditions: MDA-MB-231, 72 h
[7] = molecular target: 72 kDa type IV collagenase (Homo sapiens) (UniProt P08253); assay: Inhibition of MMP2 activity in human MDA-MB-231 cells after 24 hrs by gelatin zymography assay; format: cell-based
Sequence of 72 kDa type IV collagenase (Homo sapiens) (P08253 110-660 limits assumed): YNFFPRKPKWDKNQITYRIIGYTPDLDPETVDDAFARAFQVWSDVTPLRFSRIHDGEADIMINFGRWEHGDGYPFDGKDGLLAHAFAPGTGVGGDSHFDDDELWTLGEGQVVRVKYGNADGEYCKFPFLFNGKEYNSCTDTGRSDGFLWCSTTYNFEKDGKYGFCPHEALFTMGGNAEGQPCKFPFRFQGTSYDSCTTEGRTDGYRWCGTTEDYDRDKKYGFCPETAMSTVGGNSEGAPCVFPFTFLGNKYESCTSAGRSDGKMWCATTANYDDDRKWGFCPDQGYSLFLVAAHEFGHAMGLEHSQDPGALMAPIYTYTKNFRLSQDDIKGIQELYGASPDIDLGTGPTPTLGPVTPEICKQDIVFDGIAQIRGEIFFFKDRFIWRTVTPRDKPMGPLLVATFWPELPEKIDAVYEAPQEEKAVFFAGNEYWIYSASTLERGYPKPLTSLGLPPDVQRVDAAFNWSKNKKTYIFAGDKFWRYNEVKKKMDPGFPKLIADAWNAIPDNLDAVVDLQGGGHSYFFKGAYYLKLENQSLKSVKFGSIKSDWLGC

MDA-MB-231 [8] = assay: Inhibition of MMP2 expression in human MDA-MB-231 cells after 24 hrs by Western blot analysis; format: functional, cell-based
How it was run: (§3)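 MDA-MB-231 cells exposed to 5, 15 or 45 μM for 24 h, then lysed; immunoblotted with antibodies against MMP-2 and MMP-9; detection with BCIP/NBT alkaline phosphatase substrate for 15 min.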

K562/A02 [9] = assay: Effect on P-gp protein expression in human K562/A02 cells at 2 uM after 48 hrs by Western blot analysis; format: functional, cell-based
K562/A02 [10] = assay: Effect on P-gp mRNA expression in human K562/A02 cells at 2 uM after 48 hrs by RT-PCR analysis; format: functional, cell-based
[11] = system: MMP-9 (92 kDa type IV collagenase, Homo sapiens); assay: Inhibition of MMP9 activity in human MDA-MB-231 cells at 5 uM after 24 hrs by gelatin zymography assay relative to control; values are per cent of control
[12] = molecular target: Matrix metalloproteinase-9 (Homo sapiens) (UniProt P14780); assay: Inhibition of MMP9 activity in human MDA-MB-231 cells after 24 hrs by gelatin zymography assay
Sequence of Matrix metalloproteinase-9 (Homo sapiens) (P14780 whole entry): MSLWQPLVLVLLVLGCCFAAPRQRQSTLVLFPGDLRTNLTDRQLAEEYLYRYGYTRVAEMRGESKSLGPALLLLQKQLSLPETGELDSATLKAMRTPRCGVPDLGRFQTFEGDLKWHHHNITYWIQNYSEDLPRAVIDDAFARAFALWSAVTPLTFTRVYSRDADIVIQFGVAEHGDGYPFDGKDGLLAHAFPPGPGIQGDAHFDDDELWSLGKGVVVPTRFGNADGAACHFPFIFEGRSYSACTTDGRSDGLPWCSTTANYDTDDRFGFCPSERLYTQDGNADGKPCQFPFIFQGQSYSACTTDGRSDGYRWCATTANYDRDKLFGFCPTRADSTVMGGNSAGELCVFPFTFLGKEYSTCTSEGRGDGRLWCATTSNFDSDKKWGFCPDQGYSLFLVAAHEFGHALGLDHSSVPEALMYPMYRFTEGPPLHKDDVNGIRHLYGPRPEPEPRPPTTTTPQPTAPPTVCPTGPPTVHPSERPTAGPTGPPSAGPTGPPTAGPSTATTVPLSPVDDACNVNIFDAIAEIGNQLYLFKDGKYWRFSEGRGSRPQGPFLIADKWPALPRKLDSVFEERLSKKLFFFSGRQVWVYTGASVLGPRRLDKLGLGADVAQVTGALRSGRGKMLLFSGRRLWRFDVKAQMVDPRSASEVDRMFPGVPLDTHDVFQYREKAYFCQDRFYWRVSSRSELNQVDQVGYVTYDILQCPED

K562/A02 [13] = assay: Inhibition of P-gp-mediated drug resistance in human K562/A02 cells assessed as reduction in adriamycin IC50 at 2 uM after 72 hrs by MTS assay relative to adriamycin alone; format: cell-based
How it was run: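 K562/A02 cells exposed to adriamycin with or without 2.0 μM modulator; verapamil 2.0 μM as reference. Viability by MTS after 72 h at 37 °C (absorbance 490 nm), adriamycin IC50 from dose-response curves. Reversal fold = adriamycin IC50 alone / adriamycin IC50 with modulator.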

[14] = molecular target: 72 kDa type IV collagenase (Homo sapiens) (UniProt P08253); assay: Residual MMP2 activity in human MDA-MB-231 cells at 5 uM after 24 hrs by gelatin zymography assay relative to control
MDA-MB-231 [15] = assay: Antimigratory activity against human MDA-MB-231 cells assessed as reduction in wound healing after 24 hrs by inverted microscopic analysis; format: functional, cell-based
How it was run: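 Confluent MDA-MB-231 monolayer scratched with 200 μL pipette tip, washed twice with PBS, then exposed to 5, 15 or 45 μM in DMEM with 10% FBS. Wound photographed by inverted microscope at 0 and 24 h. Relative migration = migration distance of treated cells divided by that of control.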

MDA-MB-231 [16] = assay: Inhibition of MMP9 expression in human MDA-MB-231 cells after 24 hrs by Western blot analysis; format: functional, cell-based; how it was run: as §3
MDA-MB-231 [17] = assay: Antimigratory activity against human MDA-MB-231 cells assessed as delay in cell migration at 5 to 45 uM after 4 hrs by crystal violet staining-based chamber migration assay relative to control; format: functional
How it was run: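 MDA-MB-231 cells pretreated 24 h with 5, 15 or 45 μM, suspended in serum-free medium and placed in upper transwell compartment; lower compartment medium with 10% FBS. After 4 h non-migrated cells swabbed off; migrated cells fixed in methanol, stained with 0.5% crystal violet, counted manually in three random fields. Migrated cells expressed as % of control.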

[18] = Selectivity ratio of IC50 for human K562/A02 cells to IC50 for human K562 cells; format: ADME; conditions: K562/A02 cells and K562 cells, read-out: Ratio IC50

| Structure (SMILES) | IC50 (K562/A02 [1]) [µM] | IC50 (K562 [2]) [µM] | other results |
| --- | --- | --- | --- |
| COc1ccc(C(=O)NCCN2Cc3cc(OC)c4c(c3-c3c(cc(OC)c5c3OCO5)C2)OCO4)cc1OC | 65.8 | 30.5 | inhibition (K562 [3]): inactive; inhibition (K562/A02 [4]): Dose-dependent effect |
| COc1cc(C(=O)NCCN2Cc3cc(OC)c4c(c3-c3c(cc(OC)c5c3OCO5)C2)OCO4)cc(OC)c1OC | 47.2 | 16.9 | Activity (MDA-MB-231 [5]): Active; IC50 (MDA-MB-231 [6]): 85.8 µM; inhibition [7]: Dose-dependent effect; inhibition (MDA-MB-231 [8]): Dose-dependent effect; Activity (K562/A02 [9]): inactive; Activity (K562/A02 [10]): inactive; residual activity [11]: 58.2%; inhibition [12]: Dose-dependent effect; fold change (FC) (K562/A02 [13]): 3.82; inhibition (K562 [3]): inactive; residual activity [14]: 59.1%; Activity (MDA-MB-231 [15]): Active; inhibition (K562/A02 [4]): Dose-dependent effect; inhibition (MDA-MB-231 [16]): Dose-dependent effect; Activity (MDA-MB-231 [17]): 65.7% |
| COc1cc(C(=O)NCCCCCCN2Cc3cc(OC)c4c(c3-c3c(cc(OC)c5c3OCO5)C2)OCO4)cc(OC)c1OC | 31.8 | 11.8 |  |
| COc1ccccc1C(=O)NCCN1Cc2cc(OC)c3c(c2-c2c(cc(OC)c4c2OCO4)C1)OCO3 | 63.9 | 15 |  |
| COc1cc2c(c3c1OCO3)-c1c(cc(OC)c3c1OCO3)CN(CCCCCCNC(=O)c1cccs1)C2 | 29 | 12.5 |  |
| COc1cc2c(c3c1OCO3)-c1c(cc(OC)c3c1OCO3)CN(CCCCCCNC(=O)c1ccc(Cl)cc1Cl)C2 | 34.5 | 13.7 |  |
| COc1cc2c(c3c1OCO3)-c1c(cc(OC)c3c1OCO3)CN(CCCCCCNC(=O)c1ccc(C)cc1)C2 | 23.3 | 8.18 |  |
| COc1cc2c(c3c1OCO3)-c1c(cc(OC)c3c1OCO3)CN(CCCCCCNC(=O)c1ccc(Cl)cc1)C2 | 18.4 | 5.85 |  |
| COc1ccc(NC(=O)CCN2Cc3cc(OC)c4c(c3-c3c(cc(OC)c5c3OCO5)C2)OCO4)cc1OC | 69.9 | 34.8 | Activity (MDA-MB-231 [5]): Active; IC50 (MDA-MB-231 [6]): 80.5 µM; inhibition [7]: Dose-dependent effect; inhibition (MDA-MB-231 [8]): Dose-dependent effect; Activity (K562/A02 [9]): inactive; Activity (K562/A02 [10]): inactive; residual activity [11]: 52.6%; inhibition [12]: Dose-dependent effect; fold change (FC) (K562/A02 [13]): 5.76; inhibition (K562 [3]): inactive; residual activity [14]: 52.8%; Activity (MDA-MB-231 [15]): Active; inhibition (K562/A02 [4]): Dose-dependent effect; inhibition (MDA-MB-231 [16]): Dose-dependent effect; Activity (MDA-MB-231 [17]): 54.8% |
| COc1cc2c(c3c1OCO3)-c1c(cc(OC)c3c1OCO3)CN(CCNC(=O)c1ccc(C)cc1)C2 | 28.2 | 14.4 |  |
| COc1cc2c(c3c1OCO3)-c1c(cc(OC)c3c1OCO3)CN(CCc1ccc3c(c1)OCO3)C2 | > 100 | 51.4 | fold change (FC) (K562/A02 [13]): 3.99 |
| COc1ccc(C(=O)NCCCCCCN2Cc3cc(OC)c4c(c3-c3c(cc(OC)c5c3OCO5)C2)OCO4)cc1OC | 28.3 | 14.1 |  |
| COc1ccccc1NC(=O)CCN1Cc2cc(OC)c3c(c2-c2c(cc(OC)c4c2OCO4)C1)OCO3 | 72.9 | 23.1 |  |
| COc1cccc2c1C(=O)c1c(O)c3c(c(O)c1C2=O)C[C@@](O)(C(=O)CO)C[C@@H]3O[C@H]1C[C@H](N)[C@H](O)[C@H](C)O1 [DOXORUBICIN HYDROCHLORIDE] | 25 | 0.39 | selectivity ratio [18]: 64 |
| COc1ccccc1C(=O)NCCCCCCN1Cc2cc(OC)c3c(c2-c2c(cc(OC)c4c2OCO4)C1)OCO3 | 26.2 | 11 |  |
| COc1cc2c(c3c1OCO3)-c1c(cc(OC)c3c1OCO3)CN(CCCCCCNC(=O)c1ccc(Cl)c(Cl)c1)C2 | 11.5 | 5.07 |  |
| COc1ccc(NC(=O)CCN2Cc3cc(OC)c4c(c3-c3c(cc(OC)c5c3OCO5)C2)OCO4)cc1 | 43.2 | 29.8 |  |
